# Screens from PubChem.
# KCNQ1 act = human KCNQ1 channel potentiation or activation; CHO-K1 KCNQ1, thallium flux FluxOR fluorescence; stronger effect = higher value; B-score at 10 µM; 0.35% of 310,000 active;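 active = fluorescence ratio B-score, a plate-corrected score, at least three library SD, with initial intensity B-score within 5 SD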
#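 Assay system: CHO-K1 cells stably expressing KCNQ1; Medium: assay buffer with matched DMSO; Also added: K+/Tl+ depolarizing stimulus; Dosing: single dose; Timing: dye 90 min, compound 20 min, room temperature; Measured by: kinetic FluxOR thallium fluorescence, 10-s 1-Hz baseline, 110-s post-stimulus read; Read-out: peak-minus-minimum fluorescence over initial fluorescence, negative-control normalized, B-scored.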
# KCNK9 block = blocks the human KCNK9 two-pore domain potassium channel | Q9NPC2 | HEK293 KCNK9, FluxOR thallium flux fluorescence; stronger effect = lower value | B-score at 10 µM | 1.2% of 310,000 active | AID 488922;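 active = ratio B-score over 3 SD below the library mean, with starting fluorescence within 5 SD of its mean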;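 note: negative B-score means less thallium flux so channel inhibition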
# KCNQ1 block = inhibitors of human KCNQ1 potassium channel; P51787; CHO-K1 KCNQ1, FluxOR thallium flux fluorescence; stronger effect = higher value; B-score at 10 µM; 1.3% of 310,000 active; AID 2642;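 active = compounds whose thallium flux B-score, printed positive for inhibition, exceeds three library SD while starting fluorescence stays within three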;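 note: channel opened by potassium depolarization with thallium stimulus after 20 min compound exposure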
# Kir21 inh = blocks the mouse Kir2.1 inward-rectifier potassium channel; P35561; HEK293-Kir2.1, FluxOR thallium flux fluorescence; stronger effect = lower value; B-score at 10 µM; 0.85% of 310,000 active;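 active = fluorescence ratio B-score at or below minus 3 SD of library scores, with starting-brightness B-score within 2 SD, cut at about -4.2 in these data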;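 note: channel flux triggered by added potassium and thallium sulfate stimulus; B-score of peak minus minimum fluorescence over baseline after thallium stimulus; more negative B-score means stronger Kir2.1 block with less thallium influx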
# Target sequence (P35561 whole entry, looked up): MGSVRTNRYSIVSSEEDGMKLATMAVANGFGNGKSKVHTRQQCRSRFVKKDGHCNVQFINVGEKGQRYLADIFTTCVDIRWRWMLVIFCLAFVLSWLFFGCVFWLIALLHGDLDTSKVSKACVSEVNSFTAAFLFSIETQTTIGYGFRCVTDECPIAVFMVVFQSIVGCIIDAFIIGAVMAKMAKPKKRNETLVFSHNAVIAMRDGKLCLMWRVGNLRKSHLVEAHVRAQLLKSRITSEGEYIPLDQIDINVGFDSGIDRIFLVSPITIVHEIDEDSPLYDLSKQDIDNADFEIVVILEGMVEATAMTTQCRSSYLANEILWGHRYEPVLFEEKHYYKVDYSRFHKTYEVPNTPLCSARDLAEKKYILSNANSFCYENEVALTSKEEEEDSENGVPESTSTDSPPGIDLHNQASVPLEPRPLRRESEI
# hERG rescue = shields human hERG channel from block by proarrhythmic agents | 0.51% of 310,000 active | activation (rescue from dofetilide block), less the hit threshold, % at 10 µM | Q12809 | CHO-hERG, FluxOR thallium flux, dofetilide IC70 present;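 active = activation above the mean of controls blocked by dofetilide plus 5 SD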;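 note: thallium influx through hERG after potassium depolarization seen as dye fluorescence rise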
# KCNK3 inh = human KCNK3 channel inhibition, primary screen | 0.84% of 340,000 active | CHO-KCNK3 thallium flux, FluxOR fluorescence; stronger effect = lower value | O14649 | AID 602410 | B-score at 10 µM;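 active = B-score under library mean minus 4 SD, starting fluorescence ratio at most library mean plus 5 SD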;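 note: more negative B-score means stronger inhibition of thallium flux through KCNK3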
# KCNK9 inh conf = confirmation of human KCNK9 potassium channel inhibitors; inhibition, % at 10 µM; shares compounds with KCNK9 block; 43% of 4,900 active; HEK293 KCNK9 cells, FluxOR thallium flux fluorescence;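 active = thallium signal inhibited by more than 5 SD of the compound-free buffer control wells, on both duplicate plates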;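 note: 0% = assay buffer control wells without compound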
# Kir2-1 spec = selectivity of KCNK9 modulators against mouse Kir2.1; shares compounds with KCNK9 block; Kir2.1 cells, FluxOR thallium flux fluorescence; inhibition, % at 10 µM; 4% of 4,900 active; AID 492993;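 active = thallium signal drop more than 5 SD beyond the mean of the no-compound control wells, seen in both duplicate plates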;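 note: signal is fluorescence rise after thallium addition divided by baseline fluorescence; plate controls were assay buffer only for no effect and full block by chlorpromazine control for full effect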
# KCNK9 uninduced = non-induced cell nonspecific activity of KCNK9 modulators; inhibition, % at 10 µM; shares compounds with KCNK9 block; 40% of 4,900 active; AID 492997; non-induced KCNK9-HEK293, FluxOR thallium flux;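 active = thallium signal drop beyond 5 SD of the untreated control mean, on both duplicate plates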;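 note: plate controls were buffer only IC0 wells for no effect and SID17386958 at its maximal inhibitory level for full effect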
# The depositor's hits bear a star; i = inactive; · = not tested or not shown. An excerpt weighted towards active compounds, which were near 3.7% of everything screened.
SMILES,KCNQ1 act,KCNK9 block,KCNQ1 block,Kir21 inh,hERG rescue,KCNK3 inh,KCNK9 inh conf,Kir2-1 spec,KCNK9 uninduced
Cc1cc(C)c2c(n1)SCC(=O)N2CC(=O)Nc1ccccc1Cl,i,i,i,-0.42,-3.9,i,·,·,·
COc1ccc(-c2cc(=O)oc3c(C)c(OC(C)C(=O)NCc4ccccn4)ccc23)cc1 (centres undefined),i,i,i,0.15,-8.8,i,·,·,·
CCOc1ccc(CCNC(=O)CCOc2cc(C)ccc2C)cc1OCC,i,i,i,-5.12*,-4.1,i,i,i,33.5%*
CNC[C@H](CC1CCCCC1)NC[C@H](Cc1ccccc1)NCCC12CC3CC(CC(C3)C1)C2,i,-10.2*,i,-8.21*,-2.8,i,61.5%*,79.5%*,26.0%*
CC(=O)N1N=C(c2ccccc2)CC1c1cn(Cc2ccccc2)c2ccccc12 (centres undefined),i,-8.4*,i,0.12,-8.3,i,38.0%*,i,34.0%*
C#CCN(C(=O)c1cc(COc2ccc(C)c(C)c2)on1)C1CCCCC1,i,i,6*,0.81,-12.6,i,i,i,i
COC(=O)C1=C(Nc2ccccc2NC(=O)c2ccccc2C(=O)O)CSC1,i,i,i,-1.19,-5.3,i,·,·,·
O=C(N/N=C/c1cn(-c2ccccc2)nc1-c1ccc(F)cc1)c1ccc2c(c1)OCO2,i,-9.98*,i,0.87,-24.3,i,55.0%*,i,i
NC(=S)c1c(Cl)cc(C(F)(F)F)cc1Cl,i,i,i,0.58,-4.5,i,·,·,·
CCn1c(C)cc2c(c1=O)C(c1ccccc1)C(C(=O)OC)=C(N)O2 (centres undefined),i,i,i,-0.77,-1.9,i,·,·,·
Cc1cc(C)c(C(=O)N2CCCC(Nc3ccc(C)c(C)c3)C2)o1 (centres undefined),i,i,i,-2.39,-9.4,i,i,i,i
COc1cc(/C=N/NS(=O)(=O)c2ccc(C)c([N+](=O)[O-])c2)ccc1O,i,i,i,-0.99,-8.3,i,·,·,·
CCOc1ccccc1NC(=O)n1ncc2c(C)cccc21,i,-13.3*,i,-2.16,-12.0,i,i,i,39.5%*
Oc1ccccc1C1=Nc2ncnn2C(c2ccc(F)cc2)C1 (centres undefined),i,i,i,0.42,-15.5,i,·,·,·
CCC(CO)[n+]1c(C)cc(/C=C2\Sc3ccccc3N2Cc2ccccc2)cc1C (centres undefined),·,·,·,·,·,i,·,·,·
Fc1ccc(-n2cc(-c3ccccc3)c3c(NN4CCOCC4)ncnc32)cc1,i,i,i,0.45,-17.3,i,·,·,·
CC(=O)Nc1cccc(Oc2ncnc3scc(-c4ccc(C(C)C)cc4)c23)c1,i,i,i,0.03,-26.9,i,·,·,·
NC(=O)NC(Cc1ccccc1)C(=O)NCCCSc1ccccc1 (centres undefined),i,i,i,-1.08,-5.0,i,·,·,·
O=C(N/N=C/c1ccccn1)c1cc(-c2ccc3ccccc3c2)n[nH]1,i,-12.8*,i,-1.2,-8.6,i,45.0%*,i,31.0%*
NC(=O)c1nc[nH]c1C(=O)Nc1cccc(C(F)(F)F)c1,·,·,·,·,·,i,·,·,·
O=c1c(Cc2ccc(Cl)cc2Cl)c(O)ccn1Cc1ccc(Cl)cc1,i,i,8*,0.95,-8.6,i,i,i,i
CCCC1CCC(=C(C#N)C(N)=O)CC1 (centres undefined),i,-8.78*,i,0.94,-7.3,i,i,i,i
CNC(=O)C12CC3CC(C1)CC(c1ccc(C)cc1)(C3)C2,i,i,i,-0.69,-6.0,i,·,·,·
CC(C)(C)OC(=O)C[C@H]1C/C=C\C[C@@H](CC(=O)N(CCO)Cc2ccccc2)C(=O)N[C@@H](Cc2ccccc2)COC1=O,·,·,·,·,·,i,·,·,·
C(=N\N1CCN(C2c3ccccc3-c3ccccc32)CC1)/c1ccccn1,i,i,i,-0.21,-7.9,i,·,·,·
SMILES,KCNQ1 act,KCNK9 block,KCNQ1 block,Kir21 inh,hERG rescue,KCNK3 inh,KCNK9 inh conf,Kir2-1 spec,KCNK9 uninduced
O=C(c1ccco1)N1CCN(C(=O)c2ccccc2OCc2ccc(Cl)cc2)CC1,i,i,i,0.02,-14.6,i,·,·,·
CC(C)CCN(C)C1CCN(S(=O)(=O)c2cccc(C(F)(F)F)c2)CC1,i,i,i,0.09,-6.6,i,·,·,·
COc1ccccc1CCNC(=O)C(=O)c1cn(CC(=O)N2CCOCC2)c2ccccc12,i,i,i,2.64,-10.4,i,·,·,·
CSCc1ccc(C(=O)N2CCC(N3CCC(C(=O)NC(C)C)CC3)CC2)o1,i,i,i,0.44,-11.9,i,·,·,·
COc1cc(CNCCO)cc(Cl)c1OCc1ccc(Cl)cc1Cl,i,-8.71*,i,-11.3*,-20.1,i,46.5%*,61.5%*,i
CCOc1ccccc1NC(=O)c1cccc(NC(=O)c2ccco2)c1,i,-9.38*,i,0.06,-3.1,-9.89*,45.0%*,i,i
Cc1ccc(NC(=O)CSc2nnc(N)s2)cc1S(=O)(=O)N1CCOCC1,i,i,i,0.26,-15.5,i,·,·,·
COc1cccc(C(=O)N2CCCC(Nc3ccc(C)c(C)c3)C2)c1 (centres undefined),i,i,i,-1.1,-7.2,i,i,i,i
CCCCCCC(=O)N1CCCC(c2nc(-c3cccc(OC)c3)no2)C1 (centres undefined),i,i,i,-1.65,-15.2,i,i,i,i
COc1ccc(-c2ocnc2C(=O)Nc2ccccc2N2CCCCC2)cc1,i,-9.34*,i,-0.06,-8.5,i,i,i,27.5%*
N#CC1=C(SCC(=O)c2ccc(Cl)cc2)NC2=C(C(=O)CCC2)C1c1ccco1 (centres undefined),i,i,i,1.27,-15.7,i,·,·,·
CC(C)CCn1c(=O)c2ccccc2n2c(CN(C)Cc3ccccc3)nnc12,i,i,i,-0.41,-11.3,i,i,i,i
CCOc1ccccc1NC(=O)c1cccc(NC(=O)C2CCCC2)c1,i,-12.6*,i,0.62,-16.8,i,58.0%*,i,i
CCOCCCNC(=O)c1cn(C)c2ccc(S(=O)(=O)N3CCCC3)cc2c1=O,i,i,i,0.77,-7.7,i,·,·,·
Brc1ccc(OCc2nnc(SCC3CCCCC3)o2)cc1,i,-8.85*,i,-2.01,-8.7,i,26.0%*,i,36.0%*
COc1cc(/C=N/NC(=O)c2ccc(F)cc2)ccc1OC(=O)c1ccco1,i,i,i,-1.18,-10.4,i,·,·,·
Cc1ccc(CSCc2nc3ccccc3[nH]2)cc1,i,i,i,-0.6,-3.4,i,·,·,·
O=C(COC(=O)C1=COCCO1)Nc1ccc(OC(F)F)cc1,i,i,i,-0.02,-3.1,i,·,·,·
